# Assay outcomes from PubChem BioAssay.
# GPR7 antagonist = GPR7 receptor antagonists, primary screen, cell-based, fluorescence, single concentration | Neuropeptides B/W receptor type 1 (Homo sapiens), P48145 | GPR7-expressing cells, fluorescence antagonist assay | 290,000 compounds, 1.1% hits | inhibition, % at 4.4 µM; in the data active = inhibition above about 16%, passing the limit was not always enough;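 note: cells stimulated with the agonist NPW; 0% = agonist with vehicle and 100% = vehicle without agonist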
# GalR3 antagonist = GalR3 antagonists in HEK293 cells, primary screen, cell-based, fluorescence readout; 360,000 compounds, 0.44% hits; Galanin receptor type 3 (Homo sapiens), O60755; HEK293 GalR3-CNG cAMP membrane potential fluorescence; galR3 body fused to GalR1 C-terminus; inhibition, % at 3 µM;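 active = inhibition above the screen-wide average plus 3 SD, cut at about 13% in these data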;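 note: forskolin and galanin both at EC90 stimulate the cells; cAMP rise reported by CNG channel membrane potential dye signal; 0% = forskolin plus galanin with DMSO and 100% = forskolin alone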
# Target sequence (O60755 1-299 limits assumed): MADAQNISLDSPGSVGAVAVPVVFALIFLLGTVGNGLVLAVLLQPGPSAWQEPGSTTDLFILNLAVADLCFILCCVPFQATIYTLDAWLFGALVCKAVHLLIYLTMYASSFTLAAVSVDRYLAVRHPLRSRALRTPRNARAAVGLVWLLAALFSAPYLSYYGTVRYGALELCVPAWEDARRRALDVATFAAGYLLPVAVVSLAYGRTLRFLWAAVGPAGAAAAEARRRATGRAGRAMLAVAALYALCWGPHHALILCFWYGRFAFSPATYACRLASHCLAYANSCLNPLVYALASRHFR
# CHO parental Ca = ATP-evoked calcium signal inhibitors, parental CHO, primary screen, counter-screen for OX1R antagonist project, cell-based, fluorescence, Fluo-8 calcium dye; parental CHO-K1, ATP-induced calcium, Fluo-8 fluorescence; 330,000 compounds, 0.63% hits; AID 463079, 2010; inhibition, % at 5.6 µM;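 active = inhibition above that plate's mean sample inhibition plus 3 SD, cut at about 26% in these data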;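 note: 0% = ATP-challenged DMSO wells and 100% = DMSO wells without ATP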
#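 Test system: untransfected parental CHO cell line. Compound: one dose, 5.6 µM nominal. Detection: intracellular calcium via Fluo-8 no-wash fluorescent dye. Measure: % inhibition. Benchmarks: ATP-challenged DMSO wells low, unchallenged DMSO wells high.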
# OX1R antag-1 = OX1R (HCRTR1) antagonists, primary screen, fluorescence, CHO/OX1R cells, Fluo-8 calcium, orexin A | 330,000 compounds, 0.43% hits | Orexin/Hypocretin receptor type 1 (Homo sapiens), O43613 | Fluo-8 calcium fluorescence | inhibition, % at 5 µM;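 active = inhibition above its plate's threshold, mean inhibition of all tested compounds on the plate plus 3 SD, cut at about 37% in these data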;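 note: 0% = orexin A challenge wells and 100% = SB-334867-A antagonist wells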
# OX1R antag-2 = antagonists of human orexin 1 receptor (OX1R); inhibition, % at 6.6 µM; 330,000 compounds, 1.8% hits; OX1R-expressing cells, FRET antagonist read-out; in the data active = inhibition mostly above about 38%, no sharp cut-off; inactive = mostly below about 40%;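 note: 0% = agonist challenge alone and 100% = reference antagonist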
# An asterisk follows results filed as active; x = not tested or not shown. This is a sample that favours compounds with a hit; in the whole collection about 3.1% have one here.
SMILES,GPR7 antagonist,GalR3 antagonist,CHO parental Ca,OX1R antag-1,OX1R antag-2
Cc1cccnc1N=O,x,-1,x,x,x
O=C1C=C(Nc2ccccc2O)c2ccccc2C1=O,3,-10,-9,-3,58*
CCc1c(-c2ccc(Br)cc2)ncn1CCc1ccccc1OC,x,-9,x,x,x
C/C(=N\NC(=O)c1ccc(Br)cc1)C1C(=O)c2ccccc2C1=O,1,-10,-2,-1,55*
O=C(Nc1cccc(-c2nc3ccccc3s2)c1)C1=COCCO1,-5,-5,-25,1,75*
CC(=O)Nc1cccc(NC(=O)CSc2ncc(-c3ccccc3)[nH]2)c1,-9,-5,8,10,53*
COC(=O)C1=C(C)N(C)C(=NCc2cccc(C(F)(F)F)c2)NC1c1ccc(C(F)(F)F)cc1 (centres undefined),x,0,x,x,x
Oc1cccc2cnccc12,-8,-4,1,-7,31
COc1cccc(OC)c1C(=O)Nc1cccc2c1CCCC2,5,-11,-3,-9,73*
Cc1cccc(OCCN2C(=O)C(=O)c3cc(C)ccc32)c1,9,3,-11,-4,15
Nn1cnnc1N/N=C/c1ccc(Cl)c([N+](=O)[O-])c1,-15,-2,-26,-9,61*
CCOc1ccc(NS(=O)(=O)c2ccc(C(=O)NCC3(N(C)C)CCCCC3)cc2)cc1,x,-5,55*,20,2
CCOC(=O)c1c(C)[nH]c(C(=O)COC(=O)CNC(=O)c2ccccc2Cl)c1C,2,2,-16,-23,11
CC1(C(=O)Nc2cccc3ccccc23)CCN1C(=O)Cc1ccc(Cl)cc1Cl (centres undefined),x,-10,x,x,x
COc1ccc(/C=C/C(=O)NC(=S)Nc2ccccc2)cc1OC,-7,-9,-4,-16,2
CCN1CCN(CCNC(=O)c2ccc3c(c2)N(Cc2ccc(F)cc2)C(=O)/C(=C/c2ccccc2)S3)CC1,29*,-7,14,-15,19
NC(=O)CN1C(=O)NC2(CCCc3sccc32)C1=O (centres undefined),-1,-6,-2,-14,7
CC(=O)c1cccc(NC(=O)CCS(=O)(=O)c2cccc3nonc23)c1,-5,-4,-3,-11,58*
COc1ccc(CCNC(=O)CSc2ccc(-c3cccs3)nn2)cc1,-2,-1,-12,0,41*
CCN(CC)c1ccc(/C=N\NC(=O)c2cccc3cc[nH]c23)cc1,1,-5,-16,-2,51*
Oc1ccc(Oc2ccc3c(C(F)(F)F)cc(C(F)(F)F)nc3n2)cc1,10,-7,49*,13,-1
O=C(NCCN1CCN(Cc2ccc([N+](=O)[O-])cc2)CC1)C(=O)Nc1ccccc1,7,6,7,-6,13
Cc1ccc(-n2c(-c3ccccc3)c[n+]3c2CCc2ccccc2-3)c(C)c1,64*,-7,54*,17,37
CC(=O)Nc1cccc(NC(=O)CSc2nnc3ccc(-c4ccncc4)nn23)c1,x,-1,1,-12,67*
CCOC(=O)c1c(C)cc2c(CO)n[nH]c(=O)c2c1C,x,-2,x,x,x
Cc1ccc(C)c(NC(=S)c2ccc3ccccc3n2)c1,5,-1,-28,-35,19
COc1ccc(OC)c(CCNC(=O)Cn2sc3nc(C)cc(C)c3c2=O)c1,16*,x,49*,55*,20
C[C@@H]1CN([C@@H](C)CO)C(=O)CCCn2nncc2CO[C@H]1CN(C)Cc1ccc(Cl)c(Cl)c1,x,-5,x,x,x
CCCc1nc2nc(C)c(NS(=O)(=O)c3ccc([N+](=O)[O-])cc3)c(=O)n2[nH]1,10,-5,-5,-54,50*
C[C@H](CO)N1C[C@H](C)[C@@H](CN(C)Cc2cccnc2)Oc2ncc(-c3cccc(C#N)c3)cc2C1=O,x,-7,x,x,x
